In ChEMBL document CHEMBL4014357, “Structure-Based Design and Synthesis of Potent and Selective Matrix Metalloproteinase 13 Inhibitors” (J Med Chem, 2017):
Blank lines part the entries; values can stand above or below the compound they belong to. Activity calls are given as the source filed them. The rule behind the calls is not given here.

Experiments:
Collagenase 3 [1] = molecular target: T1, Collagenase 3 (Homo sapiens, UniProt P45452); test: Inhibition of full length recombinant human MMP13 expressed in mouse NSO cells using fTHP-15 as substrate preincubated for 30 mins followed by substrate addition measured immediately by fluorescence assay
Neutrophil collagenase [2] = molecular target: T2, Neutrophil collagenase (Homo sapiens, UniProt P22894); test: Inhibition of MMP8 (unknown origin) using fTHP-15 as substrate preincubated for 30 mins followed by substrate addition measured immediately by fluorescence assay
[3] = molecular target: Matrix metalloproteinase-9 (Homo sapiens, UniProt P14780); test: Inhibition of MMP9 (unknown origin) using fTHP-15 as substrate preincubated for 30 mins followed by substrate addition measured immediately by fluorescence assay
[4] = molecular target: Matrix metalloproteinase-14 (Homo sapiens, UniProt P50281); test: Inhibition of recombinant human MMP14 using fTHP-15 as substrate preincubated for 30 mins followed by substrate addition measured immediately by fluorescence assay
[5] = molecular target: T3, 72 kDa type IV collagenase (Homo sapiens, UniProt P08253); test: Inhibition of recombinant human MMP2 expressed in mouse NSO cells using fTHP-15 as substrate preincubated for 30 mins followed by substrate addition measured immediately by fluorescence assay
Collagenase 3 [6] = molecular target: T1, Collagenase 3; test: Inhibition of full length recombinant human MMP13 expressed in mouse NSO cells using varying levels of fTHP-15 as substrate preincubated for 30 mins followed by substrate addition measured immediately by Lineweaver-Burk plot analysis
[7] = molecular target: Angiotensin-converting enzyme (Homo sapiens) (UniProt P12821); test: Inhibition of ACE (unknown origin) at 1 uM relative to control
[8] = molecular target: Angiotensin-converting enzyme 2 (Homo sapiens) (UniProt Q9BYF1); test: Inhibition of ACE2 (unknown origin) at 1 uM relative to control
Caspase-7 (Homo sapiens) = Caspase-7 (Homo sapiens) (UniProt P55210); test: Inhibition of caspase7 (unknown origin) at 1 uM relative to control
[9] = molecular target: Disintegrin and metalloproteinase domain-containing protein 17 (Homo sapiens) (UniProt P78536); test: Inhibition of TACE (unknown origin) at 1 uM relative to control
Furin (Homo sapiens) = Furin (Homo sapiens) (UniProt P09958); test: Inhibition of furin (unknown origin) at 1 uM relative to control
[10] = molecular target: Coagulation factor X (Homo sapiens) (UniProt P00742); test: Inhibition of factor10a (unknown origin) at 1 uM relative to control
[11] = molecular target: Cathepsin D (Homo sapiens) (UniProt P07339); test: Inhibition of cathepsin-D (unknown origin) at 1 uM relative to control
[12] = molecular target: Insulin-degrading enzyme (Homo sapiens) (UniProt P14735); test: Inhibition of IDE (unknown origin) at 1 uM relative to control
Caspase-6 (Homo sapiens) = Caspase-6 (Homo sapiens) (UniProt P55212); test: Inhibition of caspase6 (unknown origin) at 1 uM relative to control
[13] = molecular target: Urokinase-type plasminogen activator (Homo sapiens) (UniProt P00749); test: Inhibition of uPA (unknown origin) at 1 uM relative to control
Caspase-5 (Homo sapiens) = Caspase-5 (Homo sapiens) (UniProt P51878); test: Inhibition of caspase5 (unknown origin) at 1 uM relative to control
[14] = molecular target: Neprilysin (Homo sapiens) (UniProt P08473); test: Inhibition of neprilysin (unknown origin) at 1 uM relative to control
Caspase-1 (Homo sapiens) = Caspase-1 (Homo sapiens) (UniProt P29466); test: Inhibition of caspase1 (unknown origin) at 1 uM relative to control
[15] = molecular target: Prothrombin (Homo sapiens) (UniProt P00734); test: Inhibition of thrombin (unknown origin) at 1 uM relative to control
Caspase-3 (Homo sapiens) = Caspase-3 (Homo sapiens) (UniProt P42574); test: Inhibition of caspase3 (unknown origin) at 1 uM relative to control
Caspase-2 (Homo sapiens) = Caspase-2 (Homo sapiens) (UniProt P42575); test: Inhibition of caspase2 (unknown origin) at 1 uM relative to control
[16] = molecular target: Procathepsin L (Homo sapiens) (UniProt P07711); test: Inhibition of cathepsin-L (unknown origin) at 1 uM relative to control
[17] = molecular target: Cathepsin K (Homo sapiens) (UniProt P43235); test: Inhibition of cathepsin-K (unknown origin) at 1 uM relative to control
[18] = molecular target: Cathepsin S (Homo sapiens) (UniProt P25774); test: Inhibition of cathepsin-S (unknown origin) at 1 uM relative to control
[19] = molecular target: Matrilysin (Homo sapiens) (UniProt P09237); test: Inhibition of MMP7 (unknown origin) at 1 uM relative to control
[20] = molecular target: Beta-secretase 1 (Homo sapiens) (UniProt P56817); test: Inhibition of BACE1 (unknown origin) at 1 uM relative to control
[21] = molecular target: Disintegrin and metalloproteinase domain-containing protein 10 (Homo sapiens) (UniProt O14672); test: Inhibition of ADAM10 (unknown origin) at 1 uM relative to control
Neutrophil collagenase [22] = molecular target: T2, Neutrophil collagenase; test: Inhibition of MMP8 (unknown origin) at 200 nM using fTHP-15 as substrate preincubated for 30 mins followed by substrate addition measured immediately by fluorescence assay
In short: (§1)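 Each enzyme was activated per the supplier's protocol and diluted in EAB (50 mM Tris·HCl pH 7.5, 100 mM NaCl, 10 mM CaCl2, 0.05% Brij-35). Compound was tested at a single 200 nM and preincubated with enzyme for 30 min at 25 °C. Adding fTHP-15 started the reaction, with fluorescence read immediately. Inhibition was scored as percent substrate-to-product conversion after 30 min.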

[23] = molecular target: T3, 72 kDa type IV collagenase; test: Inhibition of recombinant human MMP2 expressed in mouse NSO cells at 200 nM using fTHP-15 as substrate preincubated for 30 mins followed by substrate addition measured immediately by fluorescence assay; in short: as §1

Coagulation factor X (Homo sapiens), sequence (P00742 41-179 limits assumed): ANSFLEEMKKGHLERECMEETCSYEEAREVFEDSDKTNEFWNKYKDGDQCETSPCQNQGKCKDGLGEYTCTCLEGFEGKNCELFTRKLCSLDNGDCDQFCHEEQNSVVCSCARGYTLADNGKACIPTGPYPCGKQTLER
Coagulation factor X (Homo sapiens), sequence (P00742 235-488 limits assumed): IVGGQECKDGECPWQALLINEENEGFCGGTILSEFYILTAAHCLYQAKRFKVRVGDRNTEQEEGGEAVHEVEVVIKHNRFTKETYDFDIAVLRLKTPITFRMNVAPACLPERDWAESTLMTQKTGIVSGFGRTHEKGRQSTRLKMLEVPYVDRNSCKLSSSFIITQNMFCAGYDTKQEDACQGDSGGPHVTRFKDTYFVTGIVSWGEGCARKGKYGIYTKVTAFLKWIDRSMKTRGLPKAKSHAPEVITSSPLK
Caspase-7 (Homo sapiens), sequence (P55210 24-198 limits assumed): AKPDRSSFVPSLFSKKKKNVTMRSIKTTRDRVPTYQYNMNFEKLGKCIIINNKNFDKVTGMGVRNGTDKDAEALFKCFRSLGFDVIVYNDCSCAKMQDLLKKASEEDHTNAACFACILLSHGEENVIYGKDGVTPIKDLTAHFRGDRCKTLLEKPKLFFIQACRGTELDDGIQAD
Caspase-7 (Homo sapiens), sequence (P55210 207-303 limits assumed): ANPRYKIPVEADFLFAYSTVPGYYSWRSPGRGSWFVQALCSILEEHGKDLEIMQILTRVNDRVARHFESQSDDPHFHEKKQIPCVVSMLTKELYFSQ
Procathepsin L (Homo sapiens), sequence (P07711 114-333 limits assumed): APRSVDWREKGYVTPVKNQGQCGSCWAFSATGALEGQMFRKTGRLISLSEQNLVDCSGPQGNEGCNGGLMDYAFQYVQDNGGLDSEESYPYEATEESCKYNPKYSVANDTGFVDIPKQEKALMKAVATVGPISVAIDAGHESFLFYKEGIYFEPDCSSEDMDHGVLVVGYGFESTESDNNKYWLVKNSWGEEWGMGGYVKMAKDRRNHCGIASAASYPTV
Beta-secretase 1 (Homo sapiens), sequence (P56817 whole entry, the tested form may be a part): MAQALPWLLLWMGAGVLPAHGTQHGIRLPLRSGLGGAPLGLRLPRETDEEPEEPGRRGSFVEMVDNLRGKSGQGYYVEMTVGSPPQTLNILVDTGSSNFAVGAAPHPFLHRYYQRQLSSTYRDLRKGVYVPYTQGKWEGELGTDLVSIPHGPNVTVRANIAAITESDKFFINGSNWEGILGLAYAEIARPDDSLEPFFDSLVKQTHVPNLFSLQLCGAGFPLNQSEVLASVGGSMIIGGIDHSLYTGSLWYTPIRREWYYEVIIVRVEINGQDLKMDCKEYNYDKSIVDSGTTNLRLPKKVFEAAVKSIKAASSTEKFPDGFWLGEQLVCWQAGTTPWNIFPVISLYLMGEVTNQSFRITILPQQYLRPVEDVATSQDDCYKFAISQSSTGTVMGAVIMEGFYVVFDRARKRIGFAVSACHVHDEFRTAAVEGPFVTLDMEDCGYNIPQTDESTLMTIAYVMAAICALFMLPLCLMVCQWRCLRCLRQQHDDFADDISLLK
Matrilysin (Homo sapiens), sequence (P09237 whole entry): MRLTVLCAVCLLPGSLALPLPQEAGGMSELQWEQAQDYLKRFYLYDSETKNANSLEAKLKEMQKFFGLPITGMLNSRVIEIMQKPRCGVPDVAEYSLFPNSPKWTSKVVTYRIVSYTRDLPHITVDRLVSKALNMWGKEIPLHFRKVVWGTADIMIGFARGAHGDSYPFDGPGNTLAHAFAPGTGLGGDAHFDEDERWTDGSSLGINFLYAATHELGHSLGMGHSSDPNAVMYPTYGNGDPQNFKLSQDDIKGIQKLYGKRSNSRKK
Angiotensin-converting enzyme 2 (Homo sapiens), sequence (Q9BYF1 18-805 limits assumed): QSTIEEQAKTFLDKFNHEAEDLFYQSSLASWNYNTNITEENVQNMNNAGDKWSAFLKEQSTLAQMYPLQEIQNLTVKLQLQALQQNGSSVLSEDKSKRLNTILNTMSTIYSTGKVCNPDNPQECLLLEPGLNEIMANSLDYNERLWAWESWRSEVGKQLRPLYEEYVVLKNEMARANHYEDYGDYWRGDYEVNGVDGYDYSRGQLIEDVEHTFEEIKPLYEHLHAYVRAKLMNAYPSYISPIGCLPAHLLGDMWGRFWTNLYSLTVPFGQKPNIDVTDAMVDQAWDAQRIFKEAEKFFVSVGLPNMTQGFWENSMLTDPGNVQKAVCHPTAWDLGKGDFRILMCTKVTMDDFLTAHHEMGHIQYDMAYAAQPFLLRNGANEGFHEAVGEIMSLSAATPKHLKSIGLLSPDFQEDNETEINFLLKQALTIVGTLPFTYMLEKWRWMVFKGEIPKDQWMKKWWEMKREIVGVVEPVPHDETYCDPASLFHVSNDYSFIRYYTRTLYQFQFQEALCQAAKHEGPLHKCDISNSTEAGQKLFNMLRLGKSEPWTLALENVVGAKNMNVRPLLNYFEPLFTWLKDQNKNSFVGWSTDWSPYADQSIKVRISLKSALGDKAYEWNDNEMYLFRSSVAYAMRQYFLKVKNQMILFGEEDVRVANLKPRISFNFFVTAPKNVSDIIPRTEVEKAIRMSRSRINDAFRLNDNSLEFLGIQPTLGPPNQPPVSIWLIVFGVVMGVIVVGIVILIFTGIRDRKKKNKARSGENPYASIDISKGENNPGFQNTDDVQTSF
Cathepsin S (Homo sapiens), sequence (P25774 115-331 limits assumed): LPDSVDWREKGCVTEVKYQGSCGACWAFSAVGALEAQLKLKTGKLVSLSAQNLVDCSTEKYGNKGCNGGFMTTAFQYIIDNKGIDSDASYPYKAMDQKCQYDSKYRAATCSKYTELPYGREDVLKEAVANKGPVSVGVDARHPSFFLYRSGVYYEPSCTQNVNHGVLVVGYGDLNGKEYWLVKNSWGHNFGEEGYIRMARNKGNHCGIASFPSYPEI
Caspase-1 (Homo sapiens), sequence (P29466 120-297 limits assumed): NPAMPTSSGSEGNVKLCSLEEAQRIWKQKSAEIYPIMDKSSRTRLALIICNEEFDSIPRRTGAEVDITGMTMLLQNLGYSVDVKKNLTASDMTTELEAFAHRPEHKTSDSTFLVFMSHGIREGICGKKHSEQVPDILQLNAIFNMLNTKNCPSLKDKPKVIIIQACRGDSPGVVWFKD
Caspase-1 (Homo sapiens), sequence (P29466 317-404 limits assumed): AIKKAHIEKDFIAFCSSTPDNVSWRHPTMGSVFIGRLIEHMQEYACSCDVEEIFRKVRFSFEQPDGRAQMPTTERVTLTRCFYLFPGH
Caspase-6 (Homo sapiens), sequence (P55212 24-179 limits assumed): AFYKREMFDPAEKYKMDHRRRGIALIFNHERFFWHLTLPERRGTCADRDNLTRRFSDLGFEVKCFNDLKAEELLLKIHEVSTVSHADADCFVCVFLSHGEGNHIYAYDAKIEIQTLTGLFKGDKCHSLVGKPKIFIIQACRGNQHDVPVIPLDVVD
Caspase-6 (Homo sapiens), sequence (P55212 194-293 limits assumed): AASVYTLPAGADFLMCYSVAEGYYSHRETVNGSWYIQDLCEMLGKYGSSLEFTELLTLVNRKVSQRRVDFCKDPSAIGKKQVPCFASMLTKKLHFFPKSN
Caspase-5 (Homo sapiens), sequence (P51878 137-327 limits assumed): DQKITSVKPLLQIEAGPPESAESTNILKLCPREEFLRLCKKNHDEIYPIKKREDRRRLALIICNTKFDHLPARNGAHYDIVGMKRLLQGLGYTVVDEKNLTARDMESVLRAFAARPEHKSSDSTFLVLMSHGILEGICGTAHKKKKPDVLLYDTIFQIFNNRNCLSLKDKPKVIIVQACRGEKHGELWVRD
Caspase-5 (Homo sapiens), sequence (P51878 347-434 limits assumed): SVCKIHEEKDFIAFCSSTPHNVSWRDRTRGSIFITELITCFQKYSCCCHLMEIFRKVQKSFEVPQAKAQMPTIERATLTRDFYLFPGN
Disintegrin and metalloproteinase domain-containing protein 10 (Homo sapiens), sequence (O14672 whole entry, the tested form may be a part): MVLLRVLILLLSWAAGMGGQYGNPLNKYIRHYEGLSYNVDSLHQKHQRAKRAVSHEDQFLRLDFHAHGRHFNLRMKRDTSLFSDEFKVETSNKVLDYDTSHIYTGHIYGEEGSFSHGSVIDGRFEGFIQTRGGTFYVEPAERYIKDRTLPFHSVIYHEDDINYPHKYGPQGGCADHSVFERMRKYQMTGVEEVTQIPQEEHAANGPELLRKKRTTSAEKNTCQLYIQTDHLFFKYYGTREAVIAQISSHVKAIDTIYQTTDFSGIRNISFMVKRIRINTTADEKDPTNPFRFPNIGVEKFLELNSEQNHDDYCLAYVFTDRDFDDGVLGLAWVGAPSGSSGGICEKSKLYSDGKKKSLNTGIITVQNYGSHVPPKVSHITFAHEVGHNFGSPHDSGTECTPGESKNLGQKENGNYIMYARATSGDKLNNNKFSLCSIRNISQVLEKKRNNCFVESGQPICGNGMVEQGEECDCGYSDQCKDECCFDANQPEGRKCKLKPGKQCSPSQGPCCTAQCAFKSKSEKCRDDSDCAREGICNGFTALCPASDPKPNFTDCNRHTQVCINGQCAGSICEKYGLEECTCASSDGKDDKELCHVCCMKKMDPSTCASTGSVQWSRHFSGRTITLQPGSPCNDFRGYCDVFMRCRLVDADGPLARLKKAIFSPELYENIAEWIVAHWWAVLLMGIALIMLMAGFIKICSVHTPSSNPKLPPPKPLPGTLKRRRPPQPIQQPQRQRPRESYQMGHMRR
Caspase-2 (Homo sapiens), sequence (P42575 170-325 limits assumed): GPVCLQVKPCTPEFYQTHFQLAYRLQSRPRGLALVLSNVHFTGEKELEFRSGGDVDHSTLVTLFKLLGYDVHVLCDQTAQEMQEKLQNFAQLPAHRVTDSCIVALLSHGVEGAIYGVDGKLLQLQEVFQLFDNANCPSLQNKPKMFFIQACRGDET
Caspase-2 (Homo sapiens), sequence (P42575 334-452 limits assumed): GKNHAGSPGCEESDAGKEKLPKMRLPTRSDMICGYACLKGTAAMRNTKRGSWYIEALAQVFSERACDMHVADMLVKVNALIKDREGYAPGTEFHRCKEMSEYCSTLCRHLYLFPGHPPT
Caspase-3 (Homo sapiens), sequence (P42574 29-175 limits assumed): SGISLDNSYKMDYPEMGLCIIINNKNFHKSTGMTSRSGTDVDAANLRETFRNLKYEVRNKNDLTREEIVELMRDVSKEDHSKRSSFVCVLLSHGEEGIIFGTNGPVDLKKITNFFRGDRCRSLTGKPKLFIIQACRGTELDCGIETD
Caspase-3 (Homo sapiens), sequence (P42574 176-277 limits assumed): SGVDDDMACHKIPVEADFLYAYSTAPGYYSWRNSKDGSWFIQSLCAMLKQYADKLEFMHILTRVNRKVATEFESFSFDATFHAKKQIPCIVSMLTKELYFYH

inhibition (Neutrophil collagenase [22]): Active
inhibition [23]: Active
IC50 (Collagenase 3 [1]): 0.0094 µM
SMILES: CNC(=O)[C@@H](NC(=O)c1ccc(-c2ccc(CSc3nc4c(c(=O)[nH]3)CCC4)cc2)o1)C(C)C

inhibition [7]: 0%
inhibition [8]: 0%
inhibition (Caspase-7 (Homo sapiens)): 8%
inhibition [9]: -3%
inhibition (Furin (Homo sapiens)): 0%
inhibition [10]: 0%
inhibition [11]: 0%
inhibition [12]: 0%
inhibition (Caspase-6 (Homo sapiens)): 0%
inhibition [13]: 1%
inhibition (Caspase-5 (Homo sapiens)): 0%
inhibition [14]: -6%
inhibition (Caspase-1 (Homo sapiens)): 0%
inhibition [15]: -8%
inhibition (Caspase-3 (Homo sapiens)): 0%
inhibition (Caspase-2 (Homo sapiens)): 0%
inhibition [16]: 7%
inhibition [17]: 2%
inhibition [18]: 2%
inhibition [19]: 4%
inhibition [20]: 0%
inhibition [21]: 0%
SMILES: CNC(=O)[C@@H](NC(=O)c1ccc(-c2ccc(CSc3nc4c(c(=O)[nH]3)CCC4)c(F)c2)o1)C(C)C

IC50 (Collagenase 3 [1]): 0.356 µM
SMILES: CNC(=O)[C@H](NC(=O)c1ccc(-c2ccc(CSc3nc4c(c(=O)[nH]3)CCC4)cc2)o1)C(C)C

Further lines, the compound ahead of its results:

SMILES: CC(C)[C@@H](NS(=O)(=O)c1ccc(-c2ccc(CSc3nc4c(c(=O)[nH]3)CCC4)cc2)cc1)C(=O)O
IC50 (Collagenase 3 [1]): 0.007 µM

SMILES: O=c1[nH]c(SCc2ccc(-c3ccc(S(=O)(=O)NCCO)cc3)cc2)nc2c1CCC2
IC50 (Neutrophil collagenase [2]): > 5 µM
IC50 [3]: > 10 µM
IC50 [4]: > 10 µM
IC50 [5]: > 5 µM

SMILES: Cc1ccc(CSc2nc(O)c3c(n2)CCC3)cc1
Ki (Collagenase 3 [6]): 0.8 µM

SMILES: NCCNS(=O)(=O)c1ccc(-c2ccc(CSc3nc4c(c(=O)[nH]3)CCC4)cc2)cc1
inhibition [7]: 7%
inhibition [8]: 1%
inhibition (Caspase-7 (Homo sapiens)): 1%
inhibition [9]: 4%
inhibition (Furin (Homo sapiens)): 0%
inhibition [10]: 3%
inhibition [11]: 3%
inhibition [12]: 0%
inhibition (Caspase-6 (Homo sapiens)): 0%
inhibition [13]: 3%
inhibition (Caspase-5 (Homo sapiens)): 0%
inhibition [14]: 3%
inhibition (Caspase-1 (Homo sapiens)): 1%
inhibition [15]: -3%
inhibition (Caspase-3 (Homo sapiens)): 0%
inhibition (Caspase-2 (Homo sapiens)): 0%
inhibition [16]: 9%
inhibition [17]: 0%
inhibition [18]: 12%
inhibition [19]: 7%
inhibition [20]: 1%
inhibition [21]: 0%
